{"source": "BindingDB's records for doi:10.1016/j.bmcl.2018.01.022", "about": "(Temple University, 2018)", "target": "T1, Ribonuclease P protein component (Staphylococcus aureus, UniProt P0A0H5)", "T1 sequence (P0A0H5 whole entry)": "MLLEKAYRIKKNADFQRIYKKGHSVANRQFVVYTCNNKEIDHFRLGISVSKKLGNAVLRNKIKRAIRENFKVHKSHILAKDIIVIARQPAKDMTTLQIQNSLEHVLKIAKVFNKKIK", "assay": "Inhibition of Staphylococcus aureus RnpA-mediated mRNA degradation after 15 to 30 mins by ethidium bromide staining based agarose gel electrophoresis", "how_it_was_run": "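Recombinant S. aureus RnpA protein of ≥97% purity was tested in vitro for inhibition of its mRNA degradation activity, following the procedure previously described.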"}
{"smiles": "CC(C)c1ccc(OCC(=O)NNC(=S)NC(=O)c2ccno2)cc1", "values": [{"measurement": "IC50", "result": "> 500", "unit": "µM"}]}
